From ChEMBL document CHEMBL1153433, “Design and synthesis of 2-amino-4-methylpyridine analogues as inhibitors for inducible nitric oxide synthase and in vivo evaluation of [18F]6-(2-fluoropropyl)-4-methyl-pyridin-2-amine as a potential PET tracer for inducible nitric oxide synthase” (J Med Chem, 2009)

Assays:
Lung [1] = assay: Biodistribution in LPS treated C57BL/6N mouse lung at 50 uCi/110 uL, iv administered 6 hrs […] LPS challenge measured after 2 hrs post drug dose; type: ADME, organism-based; settings: in vivo
Procedure, shortened: (§1)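 Male C57BL/6N mice, 6-8 weeks; LPS (E. coli O127:B8) in PBS, 10 mg/kg i.v., given 6 h before tracer. HPLC-purified [18F]tracer ~50 μCi in 10% ethanol/saline i.v. via tail vein. Killed at 5 min, 30 min, 1 h or 2 h; tissues weighed and gamma-counted against diluted injectate standards. Reported as %ID/g, mean ± SD, n = 4.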

[2] = Metabolic stability in Sprague-Dawley rat plasma assessed as parent compound remaining at 400 uCi, iv after 30 mins by HPLC; type: ADME, organism-based; settings: read-out: Stability
Procedure, shortened: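 Anesthetized male Sprague-Dawley rat given 400 μCi [18F]tracer in 10% ethanol/saline i.v. via tail vein. Blood drawn by cardiac puncture at 5 and 30 min. Plasma separated by centrifugation, treated with 3 equivalents of acetonitrile and centrifuged; supernatant filtered and analysed by HPLC. Samples kept on ice.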

Blood [3] = assay: Biodistribution in LPS treated C57BL/6N mouse blood at 50 uCi/110 uL, iv administered 6 hrs […] LPS challenge measured after 2 hrs post drug dose; type: ADME, organism-based; settings: in vivo
Procedure, shortened: (§2)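 Male C57BL/6N mice aged 6-8 weeks received E. coli O127:B8 LPS in PBS, 10 mg/kg i.v., 6 h before tracer. Tracer ~50 μCi in 10% ethanol/saline, i.v. tail vein. Sacrifice was at 5 min, 30 min, 1 h or 2 h post-injection. Organs were weighed and gamma-counted with injectate standards. Data are %ID/g, mean ± SD, n = 4.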

Blood [4] = assay: Biodistribution in C57BL/6N mouse blood at 50 uCi/110 uL, iv after 2 hrs; type: ADME, organism-based; settings: in vivo
Procedure, shortened: (§3)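 Untreated (control) male C57BL/6N mice aged 6-8 weeks. HPLC-purified tracer, ~50 μCi in 10% ethanol/saline, given i.v. via the tail vein. Mice were sacrificed at 5 min, 30 min, 1 h and 2 h post-injection. Tissues were removed, weighed and gamma-counted against diluted injectate standards. Data are %ID/g, mean ± SD, n = 4.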

Lung [5] = assay: Biodistribution in LPS treated C57BL/6N mouse lung at 50 uCi/110 uL, iv administered 6 hrs […] LPS challenge measured after 5 mins post drug dose; type: ADME, organism-based; settings: in vivo; procedure, shortened: as §1
Lung [6] = assay: Biodistribution in C57BL/6N mouse lung at 50 uCi/110 uL, iv after 5 mins; type: ADME, organism-based; settings: in vivo; procedure, shortened: as §3
Lung [7] = assay: Biodistribution in LPS treated C57BL/6N mouse lung at 50 uCi/110 uL, iv administered 6 hrs […] LPS challenge measured after 30 mins post drug dose; type: ADME, organism-based; settings: in vivo, 0.5 h; procedure, shortened: as §1
Lung [8] = assay: Biodistribution in C57BL/6N mouse lung at 50 uCi/110 uL, iv after 30 mins; type: ADME, organism-based; settings: in vivo, 0.5 h; procedure, shortened: as §3
Lung [9] = assay: Biodistribution in C57BL/6N mouse lung at 50 uCi/110 uL, iv after 1 hr; type: ADME, organism-based; settings: in vivo; procedure, shortened: as §3
Lung [10] = assay: Biodistribution in C57BL/6N mouse lung at 50 uCi/110 uL, iv after 2 hrs; type: ADME, organism-based; settings: in vivo; procedure, shortened: as §3
Liver [11] = assay: Biodistribution in C57BL/6N mouse liver at 50 uCi/110 uL, iv after 5 mins; type: ADME, organism-based; settings: in vivo; procedure, shortened: as §3
Bone [12] = assay: Biodistribution in C57BL/6N mouse bone at 50 uCi/110 uL, iv after 2 hrs; type: ADME, organism-based, Bone element; settings: in vivo; procedure, shortened: as §3
Liver [13] = assay: Biodistribution in C57BL/6N mouse liver at 50 uCi/110 uL, iv after 1 hr; type: ADME, organism-based; settings: in vivo; procedure, shortened: as §3
Liver [14] = assay: Biodistribution in LPS treated C57BL/6N mouse liver at 50 uCi/110 uL, iv administered 6 hrs […] LPS challenge measured after 2 hrs post drug dose; type: ADME, organism-based; settings: in vivo; procedure, shortened: as §1
Liver [15] = assay: Biodistribution in C57BL/6N mouse liver at 50 uCi/110 uL, iv after 2 hrs; type: ADME, organism-based; settings: in vivo; procedure, shortened: as §3
Kidney [16] = assay: Biodistribution in LPS treated C57BL/6N mouse kidney at 50 uCi/[…], iv administered […] measured after 5 mins post drug dose; type: ADME, organism-based; settings: in vivo; procedure, shortened: as §1
Kidney [17] = assay: Biodistribution in C57BL/6N mouse kidney at 50 uCi/110 uL, iv after 5 mins; type: ADME, organism-based; settings: in vivo; procedure, shortened: as §3
Kidney [18] = assay: Biodistribution in LPS treated C57BL/6N mouse kidney at 50 uCi/110 uL, iv administered 6 hrs […] LPS challenge measured after 30 mins post drug dose; type: ADME, organism-based; settings: in vivo, 0.5 h; procedure, shortened: as §1
Kidney [19] = assay: Biodistribution in C57BL/6N mouse kidney at 50 uCi/110 uL, iv after 30 mins; type: ADME, organism-based; settings: in vivo, 0.5 h; procedure, shortened: as §3
Kidney [20] = assay: Biodistribution in LPS treated C57BL/6N mouse kidney at 50 uCi/110 uL, iv administered 6 hrs […] LPS challenge measured after 1 hr post drug dose; type: ADME, organism-based; settings: in vivo; procedure, shortened: as §2
Kidney [21] = assay: Biodistribution in C57BL/6N mouse kidney at 50 uCi/110 uL, iv after 1 hr; type: ADME, organism-based; settings: in vivo; procedure, shortened: as §3
Kidney [22] = assay: Biodistribution in LPS treated C57BL/6N mouse kidney at 50 uCi/110 uL, iv administered 6 hrs […] LPS challenge measured after 2 hrs post drug dose; type: ADME, organism-based; settings: in vivo; procedure, shortened: as §1
Blood [23] = assay: Biodistribution in C57BL/6N mouse blood at 50 uCi/110 uL, iv after 30 mins; type: ADME, organism-based; settings: in vivo, 0.5 h; procedure, shortened: as §3
Muscle tissue [24] = assay: Biodistribution in LPS treated C57BL/6N mouse muscle at 50 uCi/110 uL, iv administered 6 hrs […] LPS challenge measured after 1 hr post drug dose; type: ADME, organism-based; settings: in vivo; procedure, shortened: as §1
Muscle tissue [25] = assay: Biodistribution in C57BL/6N mouse muscle at 50 uCi/110 uL, iv after 1 hr; type: ADME, organism-based; settings: in vivo; procedure, shortened: as §3
Heart [26] = assay: Biodistribution in LPS treated C57BL/6N mouse heart at 50 uCi/110 uL, iv administered 6 hrs […] LPS challenge measured after 5 mins post drug dose; type: ADME, organism-based; settings: in vivo; procedure, shortened: as §2
Heart [27] = assay: Biodistribution in LPS treated C57BL/6N mouse heart at 50 uCi/110 uL, iv administered 6 hrs […] LPS challenge measured after 1 hr post drug dose; type: ADME, organism-based; settings: in vivo; procedure, shortened: as §2
Heart [28] = assay: Biodistribution in LPS treated C57BL/6N mouse heart at 50 uCi/110 uL, iv administered 6 hrs […] LPS challenge measured after 2 hrs post drug dose; type: ADME, organism-based; settings: in vivo; procedure, shortened: as §2
Brain [29] = assay: Biodistribution in LPS treated C57BL/6N mouse brain at 50 uCi/110 uL, iv administered 6 hrs […] LPS challenge measured after 5 mins post drug dose; type: ADME, organism-based; settings: in vivo; procedure, shortened: as §2
Brain [30] = assay: Biodistribution in LPS treated C57BL/6N mouse brain at 50 uCi/110 uL, iv administered 6 hrs […] LPS challenge measured after 30 mins post drug dose; type: ADME, organism-based; settings: in vivo, 0.5 h; procedure, shortened: as §2
Brain [31] = assay: Biodistribution in C57BL/6N mouse brain at 50 uCi/110 uL, iv after 30 mins; type: ADME, organism-based; settings: in vivo, 0.5 h; procedure, shortened: as §3
Brain [32] = assay: Biodistribution in LPS treated C57BL/6N mouse brain at 50 uCi/110 uL, iv administered 6 hrs […] LPS challenge measured after 2 hrs post drug dose; type: ADME, organism-based; settings: in vivo; procedure, shortened: as §2
Brain [33] = assay: Biodistribution in C57BL/6N mouse brain at 50 uCi/110 uL, iv after 2 hrs; type: ADME, organism-based; settings: in vivo; procedure, shortened: as §3
Bone [34] = assay: Biodistribution in LPS treated C57BL/6N mouse bone at 50 uCi/110 uL, iv administered 6 hrs […] LPS challenge measured after 5 mins post drug dose; type: ADME, organism-based, Bone element; settings: in vivo; procedure, shortened: as §2
Bone [35] = assay: Biodistribution in C57BL/6N mouse bone at 50 uCi/110 uL, iv after 30 mins; type: ADME, organism-based, Bone element; settings: in vivo, 0.5 h; procedure, shortened: as §3

Drug uptake (Lung [1]): 0.18 % ID/g | remaining at 0.5 h [2]: 20.2% | Drug uptake (Blood [3]): 0.23 % ID/g | Drug uptake (Blood [4]): 0.27 % ID/g | Drug uptake (Lung [5]): 4.32 % ID/g | Drug uptake (Lung [6]): 3.33 % ID/g | Drug uptake (Lung [7]): 1.84 % ID/g | Drug uptake (Lung [8]): 1.14 % ID/g | Drug uptake (Lung [9]): 0.31 % ID/g | Drug uptake (Lung [10]): 0.15 % ID/g | Drug uptake (Liver [11]): 33.2 % ID/g | Drug uptake (Bone [12]): 5.59 % ID/g | Drug uptake (Liver [13]): 2.59 % ID/g | Drug uptake (Liver [14]): 0.42 % ID/g | Drug uptake (Liver [15]): 0.74 % ID/g | Drug uptake (Kidney [16]): 26.7 % ID/g | Drug uptake (Kidney [17]): 20.6 % ID/g | Drug uptake (Kidney [18]): 10.9 % ID/g | Drug uptake (Kidney [19]): 7.3 % ID/g | Drug uptake (Kidney [20]): 3.95 % ID/g | Drug uptake (Kidney [21]): 2.2 % ID/g | Drug uptake (Kidney [22]): 0.91 % ID/g | Drug uptake (Blood [23]): 1.22 % ID/g | Drug uptake (Muscle tissue [24]): 0.78 % ID/g | Drug uptake (Muscle tissue [25]): 0.27 % ID/g | Drug uptake (Heart [26]): 2.03 % ID/g | Drug uptake (Heart [27]): 0.41 % ID/g | Drug uptake (Heart [28]): 0.12 % ID/g | Drug uptake (Brain [29]): 1.81 % ID/g | Drug uptake (Brain [30]): 0.52 % ID/g | Drug uptake (Brain [31]): 0.28 % ID/g | Drug uptake (Brain [32]): 0.07 % ID/g | Drug uptake (Brain [33]): 0.07 % ID/g | Drug uptake (Bone [34]): 1.59 % ID/g | Drug uptake (Bone [35]): 2.26 % ID/g
Compound: Cc1cc(N)nc(CC(C)[18F])c1 (stereo not given)
